Series [1] concerns the target T1, CYP450 (Homo sapiens, UniProt P04798+P05177+P05181+P08684+P10632+P10635+P11509+P11712+P13584+P20813+P20815+P20853+P24462+P24903+P33260+P33261+P51589+P78329+P98187+Q02928+Q08477+Q16678+Q16696+Q5TCH4+Q6VVX0+Q7Z449+Q8TAV3+Q96SQ9+Q9HB55). As to the kind of experiment: Microsomal stability in human liver microsomes assessed as CYP450-mediated metabolism by measuring compound remaining at 5 uM and measured for 60 mins in presence of NADPH by UPLC-MS/MS analysis (reference value: 100%). The settings on record: read-out: Stability. The class given is ADME. In a few lines: (§1)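 Compound at 5 µM with 0.5 mg/mL liver microsomes in PBS. Phase I was started with 1 mM NADPH; phase II used 2 mM UDPGA. Diclofenac served as reference. Samples taken at 0, 15, 30 and 60 min were quenched in ice-cold acetonitrile, centrifuged at 4°C and analysed by LC-MS. Mean of at least two replicates ± SD.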
In general terms: Liver microsomes are a subcellular fraction often used to study metabolism.

Series [2] deals with UGT (Homo sapiens, UniProt O60656+O75310+O75795+P06133+P0DTE4+P0DTE5+P16662+P19224+P22309+P22310+P35503+P35504+P36537+P54855+Q6UWM9+Q9BY64+Q9HAW7+Q9HAW8+Q9HAW9). In words: Microsomal stability in human liver microsomes assessed as UGT-mediated metabolism by measuring compound remaining at 5 uM and measured for 60 mins in presence of UDPGA by UPLC-MS/MS analysis (reference value: 100%). The class given is ADME. Conditions: read-out: Stability. In a few lines:
as §1

Series [3] deals with Mycobacterium tuberculosis. As to the kind of experiment: Antimycobacterial activity against Mycobacterium tuberculosis H37Ra lux infected in mouse J774A.1 cells assessed as reduction in intracellular mycobacterial replication at 1.5 uM incubated for 24 to 72 hrs by luminometric assay relative to control. The class given is functional. Also noted: scale not given: the % may be the effect or the level left. In a few lines:
(§2)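 J774A.1 cells were infected at MOI 10 for 2 h at 37°C. Extracellular bacteria were killed with 100 µg/mL gentamicin for 1 h, then cells were washed and treated. At 24, 48 and 72 h, cells were lysed with 1% Triton X-100 and n-decanal was added to the lysate. Luminescence (RLU) reported as mean of triplicates ± SD.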

The target of series [4] is T1, CYP450. In words: Microsomal stability in human liver microsomes assessed as CYP450-mediated metabolism by measuring compound remaining at 5 uM and measured for 30 mins in presence of NADPH by UPLC-MS/MS analysis (reference value: 100%). The format is ADME. Conditions: read-out: Stability. In a few lines: as §1
The nature of series [5]: Genotoxicity in Salmonella typhimurium TA104 harboring with RecN2-4 assessed as S/N ratio at 1 to 100 uM measured for 4 hrs with 5 mins interval in presence of rat liver S9 fraction by luminescence based assay. The settings on record: salmonella enterica subsp. enterica serovar typhimurium, s9, 4 h. The format is toxicity, subcellular. In a few lines: (§3)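 VITOTOX test. Genox (recN2-4) and Cytox (pr1) S. typhimurium TA104 strains were diluted 250-fold and grown in 869 medium for 16 h at 36°C with shaking, then diluted 10-fold and grown 1 h more. Compounds tested at 1, 10 and 100 µM, with or without rat liver S9-mix. Luminescence read for 4 h at 5-min intervals. S/N thresholds: Genox >1.5 genotoxic; Cytox <0.8 toxic, >1.5 luminescence artefact.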

Series [6] relates to Mycobacterium tuberculosis. In words: Antimycobacterial activity against Mycobacterium tuberculosis H37Ra lux infected in mouse J774A.1 cells assessed as reduction in intracellular mycobacterial replication at 5.0 uM incubated for 24 to 72 hrs by luminometric assay relative to control. The class given is functional. On the set-up: scale not given: the % may be the effect or the level left. In a few lines:
as §2

The subject of a further series is Pseudomonas aeruginosa. As to the kind of experiment: Antibacterial activity against Pseudomonas aeruginosa ATCC 9027 incubated for 24 hrs by resazurin dye based fluorimetric assay. The settings on record: ATCC 9027, 24 h. The format is functional, organism-based. In a few lines: (§4)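 Resazurin microtiter assay: compounds from 10 mM DMSO stock, twofold serial dilutions from 64 µM final in growth medium, in triplicate. Inoculum from frozen glycerol stocks. Exposure 24 h, or 7 days for Mtb H37Ra (7H9 + 0.5% glycerol + 10% OADC). Then 0.01% resazurin was added and plates were incubated at 37°C until pink. Fluorescence read at ex 550/em 590 nm; mean of triplicates.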
A general note: Alamar Blue is a resazurin reagent that responds to reducing activity.

Series [7] concerns UGT. As to the kind of experiment: Microsomal stability in mouse liver microsomes assessed as UGT-mediated metabolism by measuring compound remaining at 5 uM and measured for 30 mins in presence of UDPGA by UPLC-MS/MS analysis (reference value: 100%). The class given is ADME. The settings on record: read-out: Stability. In a few lines:
as §1

In another series the test system is Streptococcus pneumoniae. In words: Antibacterial activity against Streptococcus pneumoniae ATCC BAA-334 incubated for 24 hrs by resazurin dye based fluorimetric assay. The class given is functional, organism-based. The settings on record: ATCC BAA-334, 24 h. In a few lines:
as §4

Series [8] can be described thus: Antimycobacterial activity against Mycobacterium avium subsp. avium ATCC 25291 by resazurin dye based fluorimetric assay. The class given is functional. In a few lines:
(§5)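 Resazurin microtiter method as for the bacterial panel. Mycobacteria grown in 7H9 with 10% OADC and 0.5% glycerol; for BCG, 0.05% Tween 80 replaced the glycerol. Cultures were sonicated and needle-passed to single cells. Incubation at 37°C, or 32°C for M. marinum. Fluorescence read at ex 550/em 590 nm; mean of triplicates.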

Series [9] in a line: Selectivity index, ratio of […] for cytotoxicity against mouse J774A.1 cells. Conditions: read-out: Selectivity Index. The class given is toxicity, cell-based.
Series [10] can be described thus: Genotoxicity in Salmonella typhimurium TA104 harboring with pr1 assessed as S/N ratio at 1 to 100 uM measured for 4 hrs with 5 mins interval by luminescence based assay. The class given is toxicity. Conditions: salmonella enterica subsp. enterica serovar typhimurium. In a few lines:
as §3

For series [11], the system named is UGT. In words: Microsomal stability in mouse liver microsomes assessed as UGT-mediated metabolism by measuring compound remaining at 5 uM and measured for 60 mins in presence of UDPGA by UPLC-MS/MS analysis (reference value: 100%). The settings on record: read-out: Stability. The format is ADME. In a few lines:
as §1

A short description of series [12]: Genotoxicity in Salmonella typhimurium TA104 harboring with RecN2-4 assessed as S/N ratio at 1 to 100 uM measured for 4 hrs with 5 mins interval by luminescence based assay. The class given is toxicity. Conditions: salmonella enterica subsp. enterica serovar typhimurium. In a few lines:
as §3

Series [13] is described as follows: Cytotoxicity against mouse J774A.1 cells assessed as reduction in cell viability incubated for 24 hrs by neutral red uptake assay. The format is cell-based, J774.A1. In a few lines:
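J774A.1 cells in DMEM + 10% iFCS, 37°C, 5% CO2, seeded at 40.000 cells/well and left overnight. Twofold dilutions from 128 µM final; 24 h exposure. Neutral red uptake for 3 h, dye extracted with 1:1 ethanol/acetic acid, OD read at 530 nm (reference 620 nm). CC50 = 50% reduction in uptake; mean of triplicates.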

In another series the test system is Escherichia coli. In words: Antibacterial activity against Escherichia coli ATCC 8739 incubated for 24 hrs by resazurin dye based fluorimetric assay. The class given is functional, organism-based. The settings on record: ATCC 8739, ATCC 8739, 24 h. In a few lines: as §4
Series [14] concerns UGT. In words: Microsomal stability in mouse liver microsomes assessed as UGT-mediated metabolism by measuring compound remaining at 5 uM and measured for 15 mins in presence of UDPGA by UPLC-MS/MS analysis (reference value: 100%). The settings on record: read-out: Stability. The format is ADME. In a few lines: as §1
Series [15] relates to CYP450. In words: Microsomal stability in mouse liver microsomes assessed as CYP450-mediated metabolism by measuring compound remaining at 5 uM and measured for 60 mins in presence of NADPH by UPLC-MS/MS analysis (reference value: 100%). The class given is ADME. Conditions: read-out: Stability. In a few lines: as §1
A further series relates to Mycobacterium marinum. As to the kind of experiment: Antimycobacterial activity against Mycobacterium marinum NCTC 2275 by resazurin dye based fluorimetric assay. The class given is functional, organism-based. In a few lines: as §5

The structures appear in SMILES notation. Active and inactive are the calls of the source. A value given as a limit tells only on which side of the number the result lay.

What is called IC50 is the midpoint of a concentration-inhibition curve. Usually CC50 stands for the concentration giving 50% cytotoxicity. As for `O=C1C2=C(C(=O)c3c1cnc1ccccc31)C1CCC2C1` (stereo not drawn), the remaining at 1 h, 5 µM on CYP450 [1] came to 100%; on UGT [2], 68%; in the series with UGT [11], 78%; in the series on CYP450 [15] it was 94%. The values for the Activity in [3] and in [6] were 20.68% and 58.94%, respectively. Moreover, the remaining at 0.5 h, 5 µM at CYP450 [4] amounted to 100%; in the series with UGT [7] it was 86%. Besides, the Ratio entry is reported as “<= 1.5” in series [5], “>= 0.8” in [10] and “<= 1.5” in series [12]. In addition, the 50% inhibitory concentration (IC50) is more than 64 µM in the series with Pseudomonas aeruginosa; 32 to 64 µM in the series with Streptococcus pneumoniae; 0.12 µM in series [8]; more than 64 µM in the series on Escherichia coli; 7.73 µM in the series with Mycobacterium marinum. The selectivity ratio in [9] turned out to be 10.2. Besides, the CC50 at 24 h in series [13] is 64.5 µM. In addition, in the series on UGT [14], the remaining at 0.25 h, 5 µM was 69%.

In the case of `O=C1C2=C(C(=O)c3c1cnc1c(F)cccc31)C1CCC2C1` (stereo not drawn), the remaining at 1 h, 5 µM at CYP450 [1] was 100%; at UGT [2], 65%; in the series with UGT [11], 61%; in the series on CYP450 [15], 100%. For the same compound, the outcome in series [3] and in series [6] was inactive. Further, the remaining at 0.5 h, 5 µM at CYP450 [4] stood at 100%; in the series on UGT [7] it was 70%. Further, the Ratio entry in series [5] is “<= 1.5”; in [10], “>= 0.8”; in series [12], “<= 1.5”. For the same compound, the half-inhibitory concentration (IC50) is more than 64 µM with Pseudomonas aeruginosa; 32 to 64 µM in the series with Streptococcus pneumoniae; 0.1 µM in series [8]; more than 64 µM in the series with Escherichia coli; 3.3 µM in the series on Mycobacterium marinum. For the same compound, in series [9], the selectivity ratio came out at 19.3. Moreover, the CC50 at 24 h in [13] amounted to 85.5 µM. In addition, in the series on UGT [14], the remaining at 0.25 h, 5 µM is 77%.
